# Reference: ChEMBL document CHEMBL1156144, “Biaryl ethers as novel non-nucleoside reverse transcriptase inhibitors with improved potency against key mutant viruses” (J Med Chem, 2009)
# Experiments:
# [1] = Inhibition of RNA-dependent DNA polymerase activity of wild type HIV reverse transcriptase assessed as BrdU incorporation by standard ECL assay; design: species or system Human immunodeficiency virus
# How it was run: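 Purified recombinant wild-type RT polymerase activity was measured using a 500-nt heteropolymeric RNA template and a biotinylated DNA primer. BrdU incorporation was detected with a ruthenylated anti-BrdU antibody by electrochemiluminescence. Ki is the geometric mean of at least two determinations, each within 25% of the mean.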
# [2] = biological target: Human immunodeficiency virus type 1 reverse transcriptase (Human immunodeficiency virus 1, UniProt Q72547, K103N); assay: Inhibition of RNA-dependent DNA polymerase activity of recombinant HIV reverse transcriptase K103N mutant assessed as BrdU incorporation by standard ECL assay
# [3] = tested on: Human immunodeficiency virus; assay: Antiviral activity against wild type HIV H9-3B infected in human MT2 cells assessed as inhibition of viral replication measuring p24 level after 3 days in presence of 10% fetal bovine serum; format: functional; details: Human immunodeficiency virus 1, MT2, Serum; read-out: CIC95
# How it was run: (§1)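 Multiple-cycle spread assay in MT2 cells with wild-type H9IIIB virus. Cells were infected overnight at moi ≈ 0.01 without compound, washed, then cultured 3 days across varying compound concentrations in RPMI 1640 with 10% FBS or 50% NHS. p24 was measured in supernatants. CIC95 is the lowest concentration inhibiting replication ≥95%, as the geometric mean of ≥2 determinations.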
# [4] = tested on: Human immunodeficiency virus; assay: Antiviral activity against wild type HIV H9-3B infected in human MT2 cells assessed as inhibition of viral replication measuring p24 level after 3 days in presence of 50% normal human serum; format: functional; details: Human immunodeficiency virus 1, H9-3B, 72 h, read-out: CIC95; how it was run: as §1
# [5] = tested on: Human immunodeficiency virus; assay: Antiviral activity against HIV with reverse transcriptase K103N mutant infected in human MT2 cells assessed as inhibition of viral replication measuring p24 level after 3 days in presence of 10% fetal bovine serum; format: functional; details: Human immunodeficiency virus 1, MT2, Serum, 72 h; read-out: CIC95
# How it was run: (§2)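 Multiple-cycle replication (Spread) assay in MT2 cells with H9IIIB-background mutant virus. Cells were infected overnight at moi ≈ 0.01 without compound, washed, then cultured 3 days across a range of compound concentrations in medium with 10% FBS. p24 was measured in supernatants. CIC95 is the lowest concentration inhibiting replication by ≥95%, reported as the geometric mean of ≥2 determinations.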
# [6] = tested on: Human immunodeficiency virus; assay: Antiviral activity against HIV with reverse transcriptase Y181C mutant infected in human MT2 cells assessed as inhibition of viral replication measuring p24 level after 3 days in presence of 10% fetal bovine serum; format: functional; details: Human immunodeficiency virus 1, MT2, Serum, 72 h; read-out: CIC95; how it was run: as §2
# [7] = tested on: Human immunodeficiency virus; assay: Antiviral activity against HIV with reverse transcriptase K103N/Y181C double mutant infected in human MT2 cells assessed as inhibition of viral replication measuring p24 level after 3 days in presence of 10% fetal bovine serum; format: functional; details: Human immunodeficiency virus 1, MT2, Serum, 72 h; read-out: CIC95; how it was run: as §2
# [8] = Clearance in Sprague-Dawley rat at 2 mg/kg, iv; format: ADME, organism-based; design: dose 2 mg/kg, route intravenous; details: in vivo
# [9] = Volume of distribution in Sprague-Dawley rat at 2 mg/kg, iv; format: ADME, organism-based; design: dose 2 mg/kg, route intravenous; details: in vivo
# [10] = tested on: Rattus norvegicus; assay: AUC in Sprague-Dawley rat at 2 mg/kg, iv; format: ADME, organism-based, Plasma; design: dose 2 mg/kg, route intravenous; details: in vivo
# [11] = tested on: Rattus norvegicus; assay: AUC in Sprague-Dawley rat at 10 mg/kg, po; format: ADME, organism-based, Plasma; design: dose 10 mg/kg, route oral; details: in vivo
# [12] = Half life in Sprague-Dawley rat at 2 mg/kg, iv; format: ADME, organism-based; design: dose 2 mg/kg, route intravenous; details: in vivo
# [13] = Oral bioavailability in Sprague-Dawley rat at 10 mg/kg; format: ADME, organism-based; details: in vivo
# [14] = Clearance in Beagle dog at 0.5 mg/kg, iv; format: ADME, organism-based, Canis lupus familiaris; design: dose 0.5 mg/kg, route intravenous; details: in vivo
# [15] = Volume of distribution in Beagle dog at 0.5 mg/kg, iv; format: ADME, organism-based, Canis lupus familiaris; design: dose 0.5 mg/kg, route intravenous; details: in vivo
# [16] = tested on: Canis familiaris; assay: AUC in Beagle dog at 1 mg/kg, po; format: ADME, organism-based, Canis lupus familiaris, Plasma; design: dose 1 mg/kg, route oral; details: in vivo
# [17] = Half life in Beagle dog at 0.5 mg/kg, iv; format: ADME, organism-based, Canis lupus familiaris; design: dose 0.5 mg/kg, route intravenous; details: in vivo
# [18] = Oral bioavailability in Beagle dog at 1 mg/kg; format: ADME, organism-based, Canis lupus familiaris; details: in vivo
# [19] = Clearance in rhesus monkey at 1 mg/kg, iv; format: ADME, organism-based, Macaca mulatta; design: dose 1 mg/kg, route intravenous; details: in vivo
# [20] = Volume of distribution in rhesus monkey at 1 mg/kg, iv; format: ADME, organism-based, Macaca mulatta; design: dose 1 mg/kg, route intravenous; details: in vivo
# [21] = tested on: Rhesus monkey; assay: AUC in rhesus monkey at 5 mg/kg, po; format: ADME, organism-based, Macaca mulatta, Plasma; design: dose 5 mg/kg, route oral; details: in vivo
# [22] = Half life in rhesus monkey at 1 mg/kg, iv; format: ADME, organism-based, Macaca mulatta; design: dose 1 mg/kg, route intravenous; details: in vivo
# [23] = tested on: Human immunodeficiency virus; assay: Antiviral activity against HIV with reverse transcriptase MDRC4 mutant assessed as inhibition of viral replication; format: functional, organism-based; details: Human immunodeficiency virus 1
# [24] = tested on: Human immunodeficiency virus; assay: Antiviral activity against HIV with reverse transcriptase CNDO mutant assessed as inhibition of viral replication; format: functional, organism-based; details: Human immunodeficiency virus 1
# [25] = tested on: Human immunodeficiency virus; assay: Antiviral activity against HIV with reverse transcriptase L100I mutant assessed as inhibition of viral replication; format: functional, organism-based; details: Human immunodeficiency virus 1
# [26] = tested on: Human immunodeficiency virus; assay: Antiviral activity against HIV with reverse transcriptase K103N mutant assessed as inhibition of viral replication; format: functional, organism-based; details: Human immunodeficiency virus 1
# [27] = tested on: Human immunodeficiency virus; assay: Antiviral activity against HIV with reverse transcriptase Y181C mutant assessed as inhibition of viral replication; format: functional, organism-based; details: Human immunodeficiency virus 1
# [28] = tested on: Human immunodeficiency virus; assay: Antiviral activity against HIV with reverse transcriptase Y188L mutant assessed as inhibition of viral replication; format: functional, organism-based; details: Human immunodeficiency virus 1
# [29] = tested on: Human immunodeficiency virus; assay: Antiviral activity against HIV with reverse transcriptase G190A mutant assessed as inhibition of viral replication; format: functional, organism-based; details: Human immunodeficiency virus 1
# [30] = tested on: Human immunodeficiency virus; assay: Antiviral activity against HIV with reverse transcriptase G190S mutant assessed as inhibition of viral replication; format: functional, organism-based; details: Human immunodeficiency virus 1
# [31] = tested on: Human immunodeficiency virus; assay: Antiviral activity against HIV with reverse transcriptase L100I/K103N double mutant assessed as inhibition of viral replication; format: functional, organism-based; details: Human immunodeficiency virus 1
# [32] = tested on: Human immunodeficiency virus; assay: Antiviral activity against HIV with reverse transcriptase K103N/Y181C double mutant assessed as inhibition of viral replication; format: functional, organism-based; details: Human immunodeficiency virus 1
# [33] = tested on: Human immunodeficiency virus; assay: Antiviral activity against HIV with reverse transcriptase K103N/G190A double mutant assessed as inhibition of viral replication; format: functional, organism-based; details: Human immunodeficiency virus 1
# [34] = tested on: Human immunodeficiency virus; assay: Antiviral activity against HIV with reverse transcriptase Y181C/G190A double mutant assessed as inhibition of viral replication; format: functional, organism-based; details: Human immunodeficiency virus 1
# [35] = tested on: Human immunodeficiency virus; assay: Antiviral activity against HIV with reverse transcriptase K103N/P225H double mutant assessed as inhibition of viral replication; format: functional, organism-based; details: Human immunodeficiency virus 1
# [36] = tested on: Human immunodeficiency virus; assay: Antiviral activity against HIV with reverse transcriptase K101E/G190A double mutant assessed as inhibition of viral replication; format: functional, organism-based; details: Human immunodeficiency virus 1
# [37] = tested on: Human immunodeficiency virus; assay: Antiviral activity against HIV with reverse transcriptase K101E/Y181C/G190A mutant assessed as inhibition of viral replication; format: functional, organism-based; details: Human immunodeficiency virus 1
# [38] = tested on: Human immunodeficiency virus; assay: Antiviral activity against HIV with reverse transcriptase K103N/Y181C/G190A mutant assessed as inhibition of viral replication; format: functional, organism-based; details: Human immunodeficiency virus 1
# [39] = tested on: Human immunodeficiency virus; assay: Antiviral activity against HIV with reverse transcriptase V106A/G190A/F227L mutant assessed as inhibition of viral replication; format: functional, organism-based; details: Human immunodeficiency virus 1
# [40] = biological target: Cytochrome P450 3A4 (Homo sapiens, UniProt P08684); assay: Inhibition of CYP3A4; format: ADME
# [41] = biological target: Cytochrome P450 2D6 (Homo sapiens, UniProt P10635); assay: Inhibition of CYP2D6; format: ADME
# [42] = tested on: Canis familiaris; assay: Cardiotoxicity in conscious cardiovascular dog assessed as mean arterial pressure at 10 mg/kg, iv; format: toxicity, organism-based, Canis lupus familiaris, Heart; design: dose 10 mg/kg, route intravenous; details: in vivo
# [43] = tested on: Canis familiaris; assay: Cardiotoxicity in conscious cardiovascular dog assessed as heart rate at 10 mg/kg, iv; format: toxicity, organism-based, Canis lupus familiaris; design: dose 10 mg/kg, route intravenous; details: in vivo
# [44] = tested on: Canis familiaris; assay: Cardiotoxicity in conscious cardiovascular dog assessed as electrocardiogram at 10 mg/kg, iv; format: toxicity, organism-based, Canis lupus familiaris, Heart; design: dose 10 mg/kg, route intravenous; details: in vivo
# [45] = Plasma concentration in rat at 100 mg/kg, po after 24 hrs; format: ADME, organism-based; design: dose 100 mg/kg, route oral
# [46] = Oral bioavailability in rhesus monkey at 5 mg/kg; details: in vivo
# Cytochrome P450 2D6, sequence (P10635 whole entry): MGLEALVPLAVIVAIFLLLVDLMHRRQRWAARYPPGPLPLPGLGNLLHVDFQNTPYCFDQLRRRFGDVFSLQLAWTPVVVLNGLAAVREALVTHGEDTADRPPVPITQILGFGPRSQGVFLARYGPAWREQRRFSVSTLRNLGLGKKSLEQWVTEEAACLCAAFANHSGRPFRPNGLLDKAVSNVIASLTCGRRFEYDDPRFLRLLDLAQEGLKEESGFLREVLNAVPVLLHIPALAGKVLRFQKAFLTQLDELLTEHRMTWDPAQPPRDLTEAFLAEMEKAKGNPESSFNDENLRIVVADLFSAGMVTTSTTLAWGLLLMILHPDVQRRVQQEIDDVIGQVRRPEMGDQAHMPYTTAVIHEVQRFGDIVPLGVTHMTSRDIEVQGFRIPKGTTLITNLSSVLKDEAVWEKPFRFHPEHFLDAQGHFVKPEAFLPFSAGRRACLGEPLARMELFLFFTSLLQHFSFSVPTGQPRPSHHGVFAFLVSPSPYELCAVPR
# Cytochrome P450 3A4, sequence (P08684 whole entry): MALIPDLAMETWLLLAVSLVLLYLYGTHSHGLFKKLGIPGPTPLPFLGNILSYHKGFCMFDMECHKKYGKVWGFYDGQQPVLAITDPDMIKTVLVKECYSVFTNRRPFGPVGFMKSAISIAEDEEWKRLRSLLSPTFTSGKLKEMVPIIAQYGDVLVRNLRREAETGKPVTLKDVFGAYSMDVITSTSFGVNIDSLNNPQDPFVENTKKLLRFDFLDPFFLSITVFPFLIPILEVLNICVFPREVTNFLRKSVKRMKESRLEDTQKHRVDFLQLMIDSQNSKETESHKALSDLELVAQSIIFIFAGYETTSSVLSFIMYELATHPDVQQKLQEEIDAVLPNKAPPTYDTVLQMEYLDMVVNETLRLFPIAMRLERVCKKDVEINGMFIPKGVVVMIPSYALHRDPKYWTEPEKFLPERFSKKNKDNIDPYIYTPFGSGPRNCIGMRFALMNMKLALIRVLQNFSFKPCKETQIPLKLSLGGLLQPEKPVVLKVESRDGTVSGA
structure (smiles),measurement,setting,value
N#Cc1cc(Cl)cc(Oc2cc(OCc3n[nH]c4nc(N)ccc34)cc(F)c2Cl)c1,Ki,[1],0.1 nM
same,Ki,[2],0.4 nM
same,IC95,[3],8 nM
same,IC95,[4],69 nM
same,IC95,[5],18 nM
same,IC95,[6],14 nM
same,IC95,[7],62 nM
same,clearance,[8],10 mL/min/kg
same,Vd,[9],3.5 L/kg
same,AUC,[10],7.4 µM
same,AUC,[11],18 µM
same,half-life,[12],4.6 h
same,bioavailability,[13],49%
same,clearance,[14],4 mL/min/kg
same,Vd,[15],2.3 L/kg
same,AUC,[16],6 µM
same,half-life,[17],7 h
same,bioavailability,[18],63%
same,clearance,[19],15 mL/min/kg
same,Vd,[20],3.6 L/kg
same,AUC,[21],1.7 µM
same,half-life,[22],4.2 h
same,IC50,[23],6.4 nM
same,IC50,[24],1.1 nM
same,IC50,[25],0.6 nM
same,IC50,[26],3.3 nM
same,IC50,[27],2.2 nM
same,IC50,[28],326 nM
same,IC50,[29],2 nM
same,IC50,[30],37.3 nM
same,IC50,[31],112 nM
same,IC50,[32],184 nM
same,IC50,[33],9.6 nM
same,IC50,[34],4.3 nM
same,IC50,[35],3.3 nM
same,IC50,[36],3.4 nM
same,IC50,[37],19.2 nM
same,IC50,[38],84.3 nM
same,IC50,[39],> 1000 nM
same,IC50,[40],4400 nM
same,IC50,[41],47400 nM
same,Activity,[42],Non-toxic
same,Activity,[43],Non-toxic
same,Activity,[44],Non-toxic
same,AUC at 24 h,[45],180 µM·h
same,bioavailability,[46],13%
